The record followed here is ChEMBL document CHEMBL4513216, “Probing the Open Global Health Chemical Diversity Library for Multistage-Active Starting Points for Next-Generation Antimalarials” (ACS Infect Dis, 2020).

Molecules are shown by their SMILES.

The series is described as follows: Toxicity liver stage against HepG2, at 10uM. Format: cell-based. The note with it: human, HepG2-A16-CD81EGFP cells; read-out: INHIBITION
Also noted: test concentration 10 uM, cell line HepG2-A16-CD81EGFP. In a few lines: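 Uninfected HepG2-A16-CD81EGFP cells, 3 × 10^3 per well, 1536-well, plated on prespotted compound at 10 μM final, parasite-free screening media added to match infected plates; puromycin 10 μM positive, DMSO 0.5% negative; run in parallel with 48 h PbLuc assay at 37 °C, 5% CO2; viability by CellTiter-Glo luminescence, normalized to controls.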
In the case of `c1ccc(CNC[C@H]2COCc3nc4cccnc4n32)cc1`, the cytotoxicity at 10 µM is -1.84%.

As to `CN(C)CCCNC(=O)c1cc(-c2ccc3c(c2)CCO3)n[nH]1`, the cytotoxicity at 10 µM is -12.8%.

For the compound `N#Cc1ccc(OC2CCN(C(=O)c3cncc(Br)c3)CC2)nc1`, the cytotoxicity at 10 µM was determined as 3.05%.

Take `Cn1ncc2c1NC(=O)CC2c1ccccc1Cl` (stereo not given): the cytotoxicity at 10 µM stood at 55.7%.

For the compound `CN(C)c1cc(C2CCCN(S(=O)(=O)C3CCCC3)C2)ccn1` (stereo not given), the cytotoxicity at 10 µM was -20.8%.

For `Cn1nccc1CCC(=O)N1CCC(c2cnccn2)CC1`, the cytotoxicity at 10 µM is -21.7%.

`O=C(NCCCO)Nc1cnc2cc(Cl)ccc2c1O`: the cytotoxicity at 10 µM came out at 2.05%.

`Oc1nc(N2CCOCC2)nc2c1CCN(Cc1cccc(F)c1)CC2`: the cytotoxicity at 10 µM was -8.08%.

In the case of `NC(=O)C1(CCCc2ccccn2)CCCN(Cc2ccncc2)C1` (stereo not given), the cytotoxicity at 10 µM is -4.8%.

Consider `Cc1cc(C)c2cc(CNCc3ccc(C)o3)c3nn(C)c(=O)n3c2c1`, for which the cytotoxicity at 10 µM is -1.83%.

On to `Cc1nc(C)c(C(=O)Nc2cnn(CC(=O)NC3CCCC3)c2)s1`, for which the cytotoxicity at 10 µM was -3.33%.

Consider `O=C(N[C@@H]1CN(CCc2ccc(F)cc2)C[C@H]1O)c1cscn1`, for which the cytotoxicity at 10 µM is -3.08%.

For `COc1ccc(CN2CCC(c3nnc(-c4scnc4C)o3)CC2)cc1`, the cytotoxicity at 10 µM is -5.03%.

Take `CN(C)[C@@H]1CN(C(=O)COc2cccc(F)c2)C[C@H]1O`: the cytotoxicity at 10 µM was -10.4%.

`O=C(CCn1cncn1)NCC1CCOC1` (stereo not given): the cytotoxicity at 10 µM is -43.4%.

For `Cc1cc(C)n(CCN2CCC(N(C)Cc3nnc(C)n3C)C2)n1` (stereo not given), the cytotoxicity at 10 µM was determined as 2.35%.

`O=C(CN1CCOCC1)N1CCN(C2CCc3ccc(F)cc32)CC1` (stereo not given): the cytotoxicity at 10 µM is 6.24%.

For the compound `CC(CCN1CCCC1=O)NCc1cnc(C2CCC2)s1` (stereo not given), the cytotoxicity at 10 µM is -0.743%.

On to `c1ccc2sc(N3CCCC(Cn4cncn4)C3)nc2c1` (stereo not given), for which the cytotoxicity at 10 µM was -40.1%.

For `CC(C)n1nc2c(cc1=O)CN(Cc1nc(-c3ccco3)no1)CC2`, the cytotoxicity at 10 µM was 2.35%.

Regarding `OCC1CCN(c2ccc(NCc3ccsc3)nc2)CC1`, the cytotoxicity at 10 µM amounted to 8.94%.

Consider `CCN(CC1CCCO1)C(=O)Nc1cccc(N2CCOCC2)c1` (stereo not given), for which the cytotoxicity at 10 µM came out at 8.44%.

In the case of `CCOCCN1CCN(Cc2nc(C)no2)CC1CC` (stereo not given), the cytotoxicity at 10 µM was found to be 13.1%.

Take `CC(C)c1noc(CN(Cc2ccccc2)C2CC2)n1`: the cytotoxicity at 10 µM came out at 0.563%.

With `Cc1cc(NCc2ccccc2CN2CCCCC2)n2ncnc2n1`, the cytotoxicity at 10 µM was -1.86%.

As for `O=C(Nc1nnc(C2CC2)s1)NC1CCOc2ccccc21` (stereo not given), the cytotoxicity at 10 µM is 24.2%.

In the case of `O=C(NCCCNC(=O)C1CCC1)NCCn1cccc1`, the cytotoxicity at 10 µM is 0.215%.

For `CC1COCCN1Cc1nc(Cc2ccccc2)no1` (stereo not given), the cytotoxicity at 10 µM is 5.17%.

Take `COCCOCC(=O)Nc1ccnn1-c1ccc(Cl)cc1`: the cytotoxicity at 10 µM is -11.6%.

Turning to `NC(=O)CNC(=O)c1ccc(CNCc2ccc(F)cc2F)cc1`, the cytotoxicity at 10 µM was -43.4%.

`CC(=O)NCc1nnn2c1CN(c1ncccn1)CCC2`: the cytotoxicity at 10 µM was -107%.

For `NC(=O)[C@H]1CCCN(c2nccc(-c3c[nH]nc3-c3cccnc3)n2)C1`, the cytotoxicity at 10 µM was -5.89%.

`COc1cccc(OC)c1-c1ccnc2cc(CC(=O)NC(C)C)nn12`: the cytotoxicity at 10 µM was -8.05%.

On to `CC(C)[C@H](NS(C)(=O)=O)C(=O)NCc1cc(-c2ccco2)nn1C`, for which the cytotoxicity at 10 µM is -10.5%.

Consider `Cc1nccn1-c1ccc(NC(=O)C2CCCN2Cc2ccoc2)cc1` (stereo not given), for which the cytotoxicity at 10 µM was 0.184%.

`OC[C@@H]1CCCN1Cc1cn(C2CCN(C3CCCC3)CC2)nn1`: the cytotoxicity at 10 µM was -3.73%.

On to `CC(C)(C)c1nc(CN(Cc2cccnc2)C2CN3CCC2CC3)no1` (stereo not given), for which the cytotoxicity at 10 µM was -4.09%.

Regarding `COc1ccc2[nH]c3c(c2c1)CN(c1cc(NCCO)nc(N)n1)CC3`, the cytotoxicity at 10 µM was 8.75%.

For `CSCC[C@@H](CO)Nc1ccc(-c2nc(C3CC3)no2)cn1`, the cytotoxicity at 10 µM amounted to 0.957%.

Consider `CN1CCCN(c2cnn(Cc3ccncc3)c(=O)c2)CC1`, for which the cytotoxicity at 10 µM amounted to 6.75%.

Regarding `COCc1cc(N2CCN(c3ccc(Cl)cn3)CC2)n2nccc2n1`, the cytotoxicity at 10 µM amounted to 8.89%.

On to `Oc1cc(CN2CCCCC2c2cccnc2)nc2c(F)cccc12` (stereo not given), for which the cytotoxicity at 10 µM is -6.88%.

For `CC(=O)N1CCC(C(=O)N2CCOC(CC3CCCCC3)C2)CC1` (stereo not given), the cytotoxicity at 10 µM is -13.7%.

For `CCC(CC)NCC(C)Oc1cccnc1` (stereo not given), the cytotoxicity at 10 µM worked out at 8.26%.

As for `Cc1ccc(CN2CCC3(CCCN(Cc4ccc(F)c(F)c4)C3)C2)o1` (stereo not given), the cytotoxicity at 10 µM is 9.39%.

Take `COc1cccc(OCCc2nc3c(cc2C(N)=O)CCC3)c1`: the cytotoxicity at 10 µM was found to be 7.32%.

For the compound `COc1ccc(C(=O)N2C[C@@H](NC(=O)N(C)C)[C@H](C(C)C)C2)c(OC)n1`, the cytotoxicity at 10 µM turned out to be 3.6%.

As to `Cc1cnn(CCNCC(O)COc2ccc(F)cc2)c1` (stereo not given), the cytotoxicity at 10 µM is -1.76%.

As for `NC(=O)CN1CCCN(C(=O)Cc2ccc(Br)cc2)CC1`, the cytotoxicity at 10 µM is -6.58%.

Take `CC(C)(O)CN1CCN(C(=O)c2sccc2C#N)CC1`: the cytotoxicity at 10 µM is -7.3%.

Consider `O=C(CCNC(=O)c1ccoc1)Nc1cc(F)cc(F)c1`, for which the cytotoxicity at 10 µM was -7.41%.

`Cc1noc(C)c1CN1CCc2nn(C(C)C)c(=O)cc2C1`: the cytotoxicity at 10 µM is -8.87%.

As to `c1c(CN2CCCC2)nc2n1CCN(C1CCOCC1)C2`, the cytotoxicity at 10 µM turned out to be 0.641%.

On to `CS(=O)(=O)N1CC[C@H]2O[C@H](C(=O)NCCc3ccccn3)CC[C@H]21`, for which the cytotoxicity at 10 µM was determined as 8.5%.

Consider `CC(C)(C)C(=O)N1C[C@H](c2ccsc2)[C@H]2CN(Cc3cccs3)CC[C@H]21`, for which the cytotoxicity at 10 µM stood at 12.7%.

Regarding `Cc1ccc(CN2CC3(CCN(C(=O)c4cscn4)C3)C2)o1`, the cytotoxicity at 10 µM was 5.28%.

`O=C(NCC1CC1)[C@H]1C[C@@H]2CCN(CCc3ccccc3)C[C@H]2O1`: the cytotoxicity at 10 µM is -75.5%.

As for `CN(C)CCN1CCOCC2(CCCN(C(=O)c3ccccn3)C2)C1` (stereo not given), the cytotoxicity at 10 µM was 6.67%.

`CC(C)N1CC[C@H]2[C@H](C[C@@H](Cn3cccn3)N2c2nccs2)C1`: the cytotoxicity at 10 µM was 3.28%.

`O=C(C1CCCC1)N1C[C@@H]2CCN(c3cccnc3)C[C@@H]2C1`: the cytotoxicity at 10 µM is -78.4%.

Turning to `CO[C@@H]1CCN(Cc2nccs2)C[C@@H]1Cc1cccc(C)c1`, the cytotoxicity at 10 µM was -71.8%.

As for `Cc1noc(C)c1CN1Cc2cnn(C)c2C(COCC2CC2)C1` (stereo not given), the cytotoxicity at 10 µM is -76.5%.

Take `Cc1ccc(CN2CCCn3nnc(COCCN(C)C)c3C2)s1`: the cytotoxicity at 10 µM is -114%.

For `O=C(C[C@@H]1COC[C@H]2CN(Cc3cccnc3)C[C@@H]12)NCC1CC1`, the cytotoxicity at 10 µM amounted to 0.752%.

In the case of `COc1cccc(CN2CCc3nc4ccsc4c(=O)n3CC2)c1`, the cytotoxicity at 10 µM is -26.5%.

For the compound `O=C(NC[C@]12COC[C@H]1CN(Cc1ccco1)C2)c1ccccc1`, the cytotoxicity at 10 µM is -2.53%.

`CN(Cc1cccnc1)C[C@H]1OC[C@@H]2CCN(C(=O)C3CC3)C[C@@H]21`: the cytotoxicity at 10 µM is -117%.

Take `c1cncc(COCc2cncc3c2CCN(Cc2ccoc2)C3)c1`: the cytotoxicity at 10 µM was -109%.

`C=C1C(C)(C)[C@@H]2CC[C@]1(C(=O)N1CCC(n3cc(CO)nn3)CC1)C2`: the cytotoxicity at 10 µM is -7.73%.

As to `CNC(=O)N1C[C@@H]2C[C@H](C(=O)Nc3cccnc3)[C@H](C1)O2`, the cytotoxicity at 10 µM was -76.2%.
